Assays:
Escherichia coli K-12 = test: Irreversible inhibition of Escherichia coli K-12 SH642 GGT using gamma-Glu-AMC as substrate assessed as association rate constant by […] analysis
Outline: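 GGT was purified from the periplasmic fraction of recombinant E. coli K-12 SH642. Hydrolytic activity was followed with γ-Glu-AMC as substrate. Irreversible inactivation was expressed as kon, the second-order rate constant for the inhibitor–enzyme reaction.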

[1] = Cytotoxicity against CHL cells assessed as chromatid gap at 825 ug/ml preincubated for 6 hrs followed by 18 hrs incubation in fresh medium in absence of S9 fraction by Giemsa-staining-based microscopic analysis; type: toxicity, cell-based, Cricetulus griseus; conditions: chinese hamster
[2] = Hydrolytic stability of the compound in D2O assessed as formation of monomethyl phosphonate and phenol at 23 degC up to 28 days by 31P NMR spectroscopy; type: physicochemical; conditions: 672 h
Salmonella typhimurium [3] = test: Genotoxicity in Salmonella typhimurium TA100 assessed as number of revertant colonies per plate at 185 ug/plate after 20 mins in absence of S9 fraction by Ames test (reference value: 123); type: toxicity, organism-based; conditions: salmonella enterica subsp. enterica serovar typhimurium
Salmonella typhimurium [4] = test: Genotoxicity in Salmonella typhimurium TA100 assessed as number of revertant colonies per plate at 556 ug/plate after 20 mins in absence of S9 fraction by Ames test (reference value: 123); type: toxicity, organism-based; conditions: salmonella enterica subsp. enterica serovar typhimurium
Salmonella typhimurium [5] = test: Genotoxicity in Salmonella typhimurium TA100 assessed as number of revertant colonies per plate at 1667 ug/plate after 20 mins in absence of S9 fraction by Ames test (reference value: 123); type: toxicity, organism-based; conditions: salmonella enterica subsp. enterica serovar typhimurium
Salmonella typhimurium [6] = test: Genotoxicity in Salmonella typhimurium TA1535 assessed as number of revertant colonies per plate at 185 ug/plate after 20 mins in absence of S9 fraction by Ames test (reference value: 15); type: toxicity, organism-based; conditions: salmonella enterica subsp. enterica serovar typhimurium
Escherichia coli [7] = test: Genotoxicity in Escherichia coli WP2uvrA assessed as number of revertant colonies per plate at 556 ug/plate after 20 mins in absence of S9 fraction by Ames test (reference value: 24); type: toxicity; conditions: s9, 20 min
Escherichia coli [8] = test: Genotoxicity in Escherichia coli WP2uvrA assessed as number of revertant colonies per plate at 5000 ug/plate after 20 mins in absence of S9 fraction by Ames test (reference value: 24); type: toxicity; conditions: s9, 20 min
Salmonella typhimurium [9] = test: Genotoxicity in Salmonella typhimurium TA1535 assessed as number of revertant colonies per plate at 5000 ug/plate after 20 mins in presence of S9 fraction by Ames test (reference value: 13); type: toxicity, organism-based; conditions: salmonella enterica subsp. enterica serovar typhimurium
Escherichia coli [10] = test: Genotoxicity in Escherichia coli WP2uvrA assessed as number of revertant colonies per plate at 556 ug/plate after 20 mins in presence of S9 fraction by Ames test (reference value: 26); type: toxicity; conditions: s9, 20 min
Salmonella typhimurium [11] = test: Genotoxicity in Salmonella typhimurium TA98 assessed as number of revertant colonies per plate at […] ug/plate after 20 mins in presence of S9 fraction by Ames test (reference value: 26); type: toxicity, organism-based; conditions: salmonella enterica subsp. enterica serovar typhimurium
Salmonella typhimurium [12] = test: Genotoxicity in Salmonella typhimurium TA98 assessed as number of revertant colonies per plate at 1667 ug/plate after 20 mins in presence of S9 fraction by Ames test (reference value: 26); type: toxicity, organism-based; conditions: salmonella enterica subsp. enterica serovar typhimurium
Salmonella typhimurium [13] = test: Genotoxicity in Salmonella typhimurium TA1537 assessed as number of revertant colonies per plate at 5000 ug/plate after 20 mins in presence of S9 fraction by Ames test (reference value: 15); type: toxicity, organism-based; conditions: salmonella enterica subsp. enterica serovar typhimurium
[14] = Cytotoxicity against CHL cells assessed as growth rate at 1320 ug/ml preincubated for 6 hrs followed by 18 hrs incubation in fresh medium in absence of S9 fraction by MTT assay relative to control; type: toxicity, cell-based, Cricetulus griseus; conditions: chinese hamster, read-out: Activity
[15] = Cytotoxicity against CHL cells assessed as growth rate at 3300 ug/ml preincubated for 6 hrs followed by 18 hrs incubation in fresh medium in absence of S9 fraction by MTT assay relative to control; type: toxicity, cell-based, Cricetulus griseus; conditions: chinese hamster, read-out: Activity
[16] = Cytotoxicity against CHL cells assessed as growth rate at 13.5 ug/ml preincubated for 6 hrs followed by 18 hrs incubation in fresh medium in presence of S9 fraction by MTT assay relative to control; type: toxicity, cell-based, Cricetulus griseus; conditions: chinese hamster, read-out: Activity
[17] = Cytotoxicity against CHL cells assessed as growth rate at 211 ug/ml preincubated for 6 hrs followed by 18 hrs incubation in fresh medium in presence of S9 fraction by MTT assay relative to control; type: toxicity, cell-based, Cricetulus griseus; conditions: chinese hamster, read-out: Activity
[18] = Cytotoxicity against CHL cells assessed as growth rate at 13.5 ug/ml after 24 hrs in absence of S9 fraction by MTT assay relative to control; type: toxicity, cell-based, Cricetulus griseus; conditions: chinese hamster, read-out: Activity
[19] = Cytotoxicity against CHL cells assessed as growth rate at 84.5 ug/ml after 24 hrs in absence of S9 fraction by MTT assay relative to control; type: toxicity, cell-based, Cricetulus griseus; conditions: chinese hamster, read-out: Activity
[20] = Cytotoxicity against CHL cells assessed as growth rate at 528 ug/ml after 24 hrs in absence of S9 fraction by MTT assay relative to control; type: toxicity, cell-based, Cricetulus griseus; conditions: chinese hamster, read-out: Activity
[21] = Cytotoxicity against CHL cells assessed as growth rate at 1320 ug/ml after 24 hrs in absence of S9 fraction by MTT assay relative to control; type: toxicity, cell-based, Cricetulus griseus; conditions: chinese hamster, read-out: Activity
[22] = Cytotoxicity against CHL cells assessed as growth rate at 3300 ug/ml after 24 hrs in absence of S9 fraction by MTT assay relative to control; type: toxicity, cell-based, Cricetulus griseus; conditions: chinese hamster, read-out: Activity
[23] = Cytotoxicity against CHL cells assessed as structural aberrations at 825 ug/ml preincubated for 6 hrs followed by 18 hrs incubation in fresh medium in presence of S9 fraction by Giemsa-staining-based microscopic analysis; type: toxicity, cell-based, Cricetulus griseus; conditions: chinese hamster
[24] = Cytotoxicity against CHL cells assessed as structural aberrations at 3300 ug/ml preincubated for 6 hrs followed by 18 hrs incubation in fresh medium in presence of S9 fraction by Giemsa-staining-based microscopic analysis; type: toxicity, cell-based, Cricetulus griseus; conditions: chinese hamster
[25] = Cytotoxicity against CHL cells assessed as structural aberrations at 825 ug/ml after 24 hrs by Giemsa-staining-based microscopic analysis; type: toxicity, cell-based, Cricetulus griseus; conditions: chinese hamster
[26] = Cytotoxicity against CHL cells assessed as chromatid gap at 1650 ug/ml after 24 hrs by Giemsa-staining-based microscopic analysis; type: toxicity, cell-based, Cricetulus griseus; conditions: chinese hamster
Rattus norvegicus [27] = organism: Rattus norvegicus; test: Cytotoxicity against Wistar rat BSC assessed as reduction in cell viability up to 1 mM after 24 hrs by neutral red method; type: toxicity
Rattus norvegicus [28] = organism: Rattus norvegicus; test: Cytotoxicity against Wistar rat […] assessed as morphological change up to 1 mM after 24 hrs by inverted microscopic analysis; type: toxicity
Outline: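 Hepatic stellate cells isolated from male Wistar rats (300–350 g), identified by star-like shape and vitamin A autofluorescence, purity >95%. Plated at 5 × 10^5 cells/ml in DMEM with 10% FBS for 2 days, then kept serum-free 24 h at 37 °C. Exposed 24 h to 0, 10, 100 or 1000 µM in DMEM. Morphology checked by inverted microscopy.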

[29] = Cytotoxicity against CHL cells assessed as number of cells with numerical aberrations at 825 ug/ml preincubated for 6 hrs followed by 18 hrs incubation in fresh medium in absence of S9 fraction by Giemsa-staining-based microscopic analysis relative to control; type: toxicity, cell-based, Cricetulus griseus; conditions: chinese hamster
[30] = Cytotoxicity against CHL cells assessed as number of cells with numerical aberrations at 825 ug/ml after 24 hrs by Giemsa staining-based microscopic analysis relative to control; type: toxicity, cell-based, Cricetulus griseus; conditions: chinese hamster
[31] = Cytotoxicity against CHL cells assessed as number of cells with numerical aberrations at 3300 ug/ml after 24 hrs by Giemsa staining-based microscopic analysis relative to control; type: toxicity, cell-based, Cricetulus griseus; conditions: chinese hamster

In the case of `COP(=O)(CCC(N)C(=O)O)Oc1cccc(CC(=O)O)c1` (configuration not stated), the K (Escherichia coli K-12) is reported as 150 M⁻¹ s⁻¹, the Activity [1] is reported as 1% and the Stability [2] is reported as “Stable”. The Activity (Salmonella typhimurium [3]) was 128, the Activity (Salmonella typhimurium [4]) was 118 and the Activity (Salmonella typhimurium [5]) was 131. For the same compound, the Activity (Salmonella typhimurium [6]) was 12, the Activity (Escherichia coli [7]) was 25 and the Activity (Escherichia coli [8]) was 29. The Activity (Salmonella typhimurium [9]) was 11, the Activity (Escherichia coli [10]) was 27 and the Activity (Salmonella typhimurium [11]) was 25. The Activity (Salmonella typhimurium [12]) was 29, the Activity (Salmonella typhimurium [13]) was 17 and the viability at 18 h, 1320 ug/ml [14] was 95.7%. It also gave a viability at 18 h, 3300 ug/ml [15] of 97.1%, a viability at 18 h, 13.5 ug/ml [16] of 103% and a viability at 18 h, 211 ug/ml [17] of 98.8%. For the same compound, the viability at 24 h, 13.5 ug/ml [18] was 103%, the viability at 24 h, 84.5 ug/ml [19] was 101% and the viability at 24 h, 528 ug/ml [20] was 96%. The viability at 24 h, 1320 ug/ml [21] was 92.6%, the viability at 24 h, 3300 ug/ml [22] was 79.5% and the Activity [23] was 1%. The Activity [24] was 1%, the Activity [25] was 0% and the Activity [26] was 1%. The Activity (Rattus norvegicus [27]) was “Non-Toxic”, the Activity (Rattus norvegicus [28]) was “Non-Toxic” and the Activity [29] was 0%. It also gave an Activity [30] of 0% and an Activity [31] of 0%.

— ChEMBL document CHEMBL3856258, “Phosphonate-based irreversible inhibitors of human γ-glutamyl transpeptidase (GGT). GGsTop is a non-toxic and highly selective inhibitor with critical electrostatic interaction with an active-site residue Lys562 for enhanced inhibitory activity” (Bioorg Med Chem, 2016)
